Legend:
Type in all cases: functional
HUVEC = experiment: Antiproliferative activity against HUVEC cells; conditions: Homo sapiens
Procedure, shortened: (§1)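 HUVEC and K562 (DSM ACC 10) cells were exposed to compounds and growth was scored against untreated controls. The readout is GI50, the concentration that cuts growth of treated cells to half that of untreated cells.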

K562 = experiment: Antiproliferative activity against human K562 cells; procedure, shortened: as §1
HeLa = experiment: Cytotoxicity against human HeLa cells
Procedure, shortened: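 HeLa cervix carcinoma cells (DSM ACC 57) were treated with compounds. The readout is CC50, the concentration that kills 50% of treated cells.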

| SMILES | GI50 (HUVEC) [µM] | GI50 (K562) [µM] | CC50 (HeLa) [µM] |
| --- | --- | --- | --- |
| CC1=CC(=O)/C(=C(\C)N)C(=O)O1 | 68.2 | 9 | 104 |
| CC(=O)N1CCc2c([nH]c3ccccc23)C1 | 41.1 | 33.3 | 23.8 |
| Cc1ccc(NC(=O)c2ccc(CN3CCN(C)CC3)cc2)cc1Nc1nccc(-c2cccnc2)n1 [IMATINIB] | 18.5 | 0.17 | 65.8 |
| O=C(CO)c1cccn1CCc1ccc(O)cc1 [FUSARINE] | > 200 | > 200 | > 200 |
| C/C=C(\C)C(=O)NCC(C)C | > 300 | > 300 | > 300 |
| CC1=CC(=O)/C(=C(\C)NCCc2ccc(O)cc2)C(=O)O1 [FUSAMINE] | 37.3 | 37.6 | 23.3 |

From ChEMBL document CHEMBL2034865, “Cytotoxic alkaloids from Fusarium incarnatum associated with the mangrove tree Aegiceras corniculatum” (2012)
